Results from different studies.
Compare with care: the assays were run in different laboratories. Values after ≈ are worked out from the molar mass of the structure shown.

SMILES | target or system | assay | system | setting | measurement | value
OC(Cn1cncn1)(Cn1cncn1)c1ccc(F)cc1F | Nakaseomyces glabratus | microbial growth, broth dilution | ATCC2001 | – | MIC | 2 µg/mL
COc1ccc(-c2[nH]c3c(C)c(C)ccc3c2C(=O)c2cc(OC)c(OC)c(OC)c2)cc1O | – | tubulin polymerisation, inhibitor, absorbance | – | – | IC50 | > 20 µM
CC[C@@]1(O)C(=O)OCc2c1cc1n(c2=O)Cc2cc3ccccc3nc2-1 | LS174T | cell growth or viability, MTT | – | 48 h | IC50 | 31.6 µM
O=C/C=C/c1ccccc1 | Cryptococcus neoformans | microbial killing, broth dilution | – | clinical isolate | MFC | 200 µg/mL (≈ 1510 µM)
Oc1c(Br)cc(Br)cc1-c1[nH]c(Br)c(Br)c1Br | Bacillus subtilis | microbial growth | ATCC6051 | – | MIC | 0.01 µM
COc1ccc(-c2[nH]c3c(OC)c(OC)c(OC)cc3c2C(=O)c2cc(OC)c(OC)c(OC)c2)cc1O | – | tubulin polymerisation, inhibitor, absorbance | – | – | IC50 | > 20 µM
N.N.[Cl][Pt][Cl] | HaCaT | cell growth or viability, MTT | – | 48 h | IC50 | 14.2 µM
Oc1c(Cl)cc(Cl)cc1-c1[nH]c(Cl)c(Cl)c1Cl | Bacillus subtilis | microbial growth | ATCC6051 | – | MIC | 0.04 µM
